TAAR1 antag – antagonists of human TAAR1; Q96RJ0; CHO RD-HGA16 TAAR1, Fluo-8 calcium fluorescence, antagonist; inhibition, % at 3 µM; actives 1.5% (n = 360,000); AID 624466;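 active means inhibition above a per-plate cutoff, the mean inhibition of test compounds on that plate plus 3 SD, cut at about 49% in these data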;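 further: 0% = DMSO plus EC80 beta-PEA response and 100% = DMSO alone without agonist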
Target sequence (Q96RJ0 whole entry, looked up): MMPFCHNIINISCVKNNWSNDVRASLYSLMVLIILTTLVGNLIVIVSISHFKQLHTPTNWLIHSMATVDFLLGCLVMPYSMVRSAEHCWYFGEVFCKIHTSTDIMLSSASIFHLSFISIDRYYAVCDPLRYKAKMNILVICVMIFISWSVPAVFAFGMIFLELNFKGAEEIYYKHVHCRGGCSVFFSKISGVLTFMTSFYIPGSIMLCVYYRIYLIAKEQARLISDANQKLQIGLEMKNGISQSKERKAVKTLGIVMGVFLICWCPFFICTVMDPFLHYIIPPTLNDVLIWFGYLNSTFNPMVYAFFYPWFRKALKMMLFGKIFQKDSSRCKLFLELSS
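Test system: RD-HGA16 CHO cells with stable hTAAR1 and Gα16 / Probe or stimulus: EC80 β-phenethylamine stimulus / Times: seeding 17-24 h prior, 75-min 37 °C, 30-min RT dye loading / Detection: Fluo-8 calcium-sensitive fluorescence / Read-out basis: % inhibition scaled between DMSO and EC80 PEA controls / Repeats: singlicate, one well per test compound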
TAAR1 ag – agonists of human TAAR1; actives 0.99% (n = 360,000); CHO RD-HGA16 TAAR1, Fluo-8 calcium fluorescence; vehicle wells 0%, saturating PEA agonist 100%; AID 624467; activation, % at 3 µM; Q96RJ0;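 active means activation above the mean activation of all test compounds in the run plus 3 SD, cut at about 38% in these data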
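Test system: RD-HGA16 (CHO) cells co-expressing Gα16 and hTAAR1 | Doses: Single dose, 3 µM | Schedule: 17-24 h seeding, 75 min 37 °C dye, 30 min RT | Evaluation: % activation from peak over basal fluorescence ratio, DMSO-to-PEA scaled | Technique: Kinetic Fluo-8 calcium fluorescence | Benchmarks: Low control DMSO, high control PEA (EC100)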
OXTR agonist – human OXTR agonism | P30559 | CHO-OTR cells, Fluo-8 calcium fluorescence; normalized: DMSO 0%, oxytocin 100% | activation, % at 3 µM | actives 0.32% (n = 320,000) | AID 2435;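 active means activation above the mean of all tested compounds plus 3 SD, cutoff set per screening run, cut at about 20% in these data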;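 further: peak over basal fluorescence ratio from a 100 s FLIPR kinetic read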
V1R ag counter – counter-screen for oxytocin receptor agonists: human V1a receptor agonists; AID 2797; activation, % at 3 µM; actives 0.25% (n = 320,000); CHO-V1R cells, Fluo-8 calcium fluorescence, agonist mode; 0% DMSO, 100% 3 nM vasopressin;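 active means activation above the mean activation of all tested compounds plus 3 SD, per screening run, cut at about 20% in these data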;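 further: signal is peak over basal fluorescence ratio across a 100 second FLIPR read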
OXTR potentiate – human OXTR potentiation. AID 2445. actives 0.061% (n = 320,000). CHO-OTR cells, Fluo-8 calcium fluorescence, potentiator mode; 0% = oxytocin EC15, 100% = EC100. P30559. activation, % at 3 µM;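 active means activation above that plate's cutoff, the mean activation of tested compounds plus 3 SD, cut at about 6.6% in these data, passing the limit was not always enough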;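 further: 100% uses oxytocin at 75 nM as the full agonist control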
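Material: human OTR in CHO cells. Compound: 3.0 µM, one dose. Timing: compound 6 min at room temperature before oxytocin, 100 s read. Evaluation: % activation of max/min ratio relative to oxytocin controls. Replication: single well per compound, singlicate. Signal: Fluo-8 calcium dye fluorescence.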
OXTR ag confirm – human OXTR agonism, confirmation; AID 434963; activation, % at 3 µM; actives 20% (n = 390); shares compounds with OXTR agonist; CHO-OTR cells, Fluo-8 calcium fluorescence, agonist;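 active means mean activation above about 20% derived from the earlier single-dose screen, limit read from the data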;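 further: peak over minimum fluorescence ratio per well during a 100 second FLIPR read; 0% = DMSO alone and 100% = oxytocin high control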
V1aR counter 3x – counter-screen for oxytocin receptor agonists: V1a receptor agonists; shares compounds with OXTR agonist; CHO-V1R cells, Fluo-8 calcium fluorescence, agonist; activation, % at 3 µM; actives 10% (n = 390); AID 434991;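 active means mean activation over triplicate exceeds the hit threshold set in the earlier primary screen, cut at about 20% in these data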;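 further: peak over basal fluorescence ratio within a 100 second read; 0% = DMSO alone and 100% = 3 nM vasopressin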
TAAR1 ag confirm – confirmation of human TAAR1 agonists; shares compounds with TAAR1 ag; AID 651783; actives 82% (n = 2,400); CHO RD-HGA16 TAAR1, Fluo-8 calcium fluorescence; scaled: DMSO 0%, maximal phenethylamine 100%; activation, % at 3 µM;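 active means activation above a cutoff set at the run's mean compound activation plus 3 SD, cut at about 39% in these data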
Ga16 ag counter – nonselective agonist in parental cells, TAAR1 agonist counter-screen; activation, % at 3 µM; actives 50% (n = 2,400); CHO-Ga16 parental, Fluo-8 calcium fluorescence; normalized to maximal ATP response, DMSO zero; AID 651787; shares compounds with TAAR1 ag;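 active means activation above the run cutoff, the mean activation over all tested wells plus 3 SD, cut at about 12% in these data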;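 further: 0% = DMSO wells and 100% = maximal ATP response on the peak over basal ratio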
TAAR1 desensitize – TAAR1 response desensitization, agonist counter-screen. actives 46% (n = 2,400). CHO RD-HGA16 hTAAR1, Fluo-8 calcium, beta-PEA response inhibition. AID 651951. inhibition, % at 3 µM. shares compounds with TAAR1 ag;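 active means inhibition above the run cutoff, the mean inhibition of all test compounds plus 3 SD, cut at about 49% in these data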;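 further: beta-PEA stimulus applied at its EC80; loss of beta-PEA calcium signal after compound pretreatment read as receptor desensitization; 0% = DMSO with beta-PEA at EC80 and 100% = DMSO alone without agonist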
Ga16 antag count – counter-screen for TAAR1 agonists: nonselective Ga16 antagonists. shares compounds with TAAR1 ag. CHO-Ga16 ATP-induced calcium, Fluo-8 fluorescence. inhibition, % at 3 µM. actives 39% (n = 2,400);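 active means inhibition above the plate's mean compound inhibition plus 3 SD, computed per plate, cut at about 22% in these data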;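 further: 0% = EC80 ATP with DMSO and 100% = DMSO wells without ATP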
The depositor's hits bear a star; ! = repeats disagree. Sampled rows, rich in hits. Any-hit rate of the full collection: about 2.3%.

What do the screens show for `CC(Oc1ccc(Cl)cc1)C(=O)NNC(=S)NC(=O)c1ccco1` (stereo not drawn)?
TAAR1 antag: 49*; TAAR1 ag: 116*; OXTR agonist: 26*; V1R ag counter: 11; OXTR potentiate: -13; OXTR ag confirm: 38*; V1aR counter 3x: 42*; TAAR1 ag confirm: 79*; Ga16 ag counter: 61*; TAAR1 desensitize: 37; Ga16 antag count: 40*

What do the screens show for `NC(=S)N/N=C/c1cccc(O)c1O`?
TAAR1 antag: 16; TAAR1 ag: 4; OXTR agonist: 0; V1R ag counter: 0; OXTR potentiate: -6

Results for Nc1nc(N)c2cc(Sc3ccc4ccccc4c3)ccc2n1 ?
TAAR1 antag: 15; TAAR1 ag: 63*; OXTR agonist: 27*; V1R ag counter: 13; OXTR potentiate: -11; OXTR ag confirm: 1; V1aR counter 3x: 1; TAAR1 ag confirm: 82*; Ga16 ag counter: 44*; TAAR1 desensitize: 57*; Ga16 antag count: 46*

Results for C1CCC(C(CC2CCCCN2)C2CCCCC2)CC1 (stereo not drawn) ?
TAAR1 antag: 32; TAAR1 ag: 40*; OXTR agonist: 21*!; V1R ag counter: 10; OXTR potentiate: -4; OXTR ag confirm: 5; V1aR counter 3x: 3; TAAR1 ag confirm: 58*; Ga16 ag counter: 35*; TAAR1 desensitize: 24; Ga16 antag count: 21*

What do the screens show for `O=C(NNC(=S)NC(=O)c1ccccc1)c1cccc([N+](=O)[O-])c1`?
TAAR1 antag: 29; TAAR1 ag: 96*; OXTR agonist: 29*; V1R ag counter: 14; OXTR potentiate: -13; OXTR ag confirm: 16; V1aR counter 3x: 21*; TAAR1 ag confirm: 84*; Ga16 ag counter: 65*; TAAR1 desensitize: 28; Ga16 antag count: 20

Results for COC(=O)C1=CN(c2ccc(OC)cc2)C(N)=C(C#N)C1c1ccc(OC)cc1 (stereo not drawn) ?
TAAR1 antag: 8; TAAR1 ag: 2

Results for CN(C)CCCOc1ccc(C(C)(C)c2ccccc2)cc1 ?
TAAR1 antag: 0; TAAR1 ag: 75*; OXTR agonist: 20*; V1R ag counter: 10; OXTR potentiate: -13; OXTR ag confirm: 7; V1aR counter 3x: 1; TAAR1 ag confirm: 45*; Ga16 ag counter: 8; TAAR1 desensitize: 9; Ga16 antag count: 12

Results for Oc1ccc(Cl)cc1CNCc1ccc(F)cc1 ?
TAAR1 antag: 29; TAAR1 ag: 66*; OXTR agonist: 28*; V1R ag counter: 9; OXTR potentiate: -16; OXTR ag confirm: 28*; V1aR counter 3x: 19; TAAR1 ag confirm: 65*; Ga16 ag counter: 30*; TAAR1 desensitize: 22; Ga16 antag count: 11

What do the screens show for `C=CCN=C1NC(c2ccc(F)cc2)C(C(=O)OC)=C(C)N1Cc1ccccc1C(F)(F)F` (stereo not drawn)?
TAAR1 antag: 1; TAAR1 ag: 8

Screening results as filed in PubChem.
